Here are results for one compound from ChEMBL document CHEMBL1145905, “Design and synthesis of novel dimeric morphinan ligands for kappa and micro opioid receptors” (J Med Chem, 2003).

For experiment [1], the target named is T1, Mu-type opioid receptor (Homo sapiens, UniProt P35372). Put plainly: Percent maximal stimulation in [35S]-GTP-gamma S binding assay mediated by the Opioid receptor mu 1 in chinese Hamster Ovary (CHO)membranes. In general terms: GTPγS is a poorly hydrolysed GTP analogue; its binding reports G protein activation.
In experiment [2] the target is T2, Kappa-type opioid receptor (Homo sapiens, UniProt P41145). Description: Percent maximal stimulation in [35S]-GTP-gamma S binding assay mediated by the Opioid receptor kappa 1 in chinese Hamster Ovary (CHO)membranes. The experiment is classed as functional.
Experiment [3] concerns the target T2, Kappa-type opioid receptor. Description: Inhibitory activity in stimulating [35S]-GTP-gamma S binding mediated by the Opioid receptor kappa 1 in chinese Hamster Ovary (CHO) cell membranes. It counts as functional. Put shortly: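 Antagonist mode: membranes of CHO cells stably expressing human κ receptor (15 µg protein/tube) incubated with varying compound concentrations plus 100 nM U50,488, 60 min at 30 °C, in Tris/MgCl2/NaCl/EGTA buffer pH 7.4 with 3 µM GDP and [35S]GTPγS. Filtration, scintillation counting. Nonspecific binding with 10 µM GTPγS.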

In experiment [4] the target is T2, Kappa-type opioid receptor. Put plainly: Inhibitory activity against Opioid receptor kappa 1 in chinese Hamster Ovary (CHO) cell membranes was determined using [3H]U-69593 radioligand.
Experiment [5] has as its target T1, Mu-type opioid receptor. Description: Inhibitory activity against Opioid receptor mu 1 in chinese Hamster Ovary (CHO) cells membranes was determined using [3H]-DAMGO radioligand. The experiment is classed as cell-based.
Experiment [6] concerns the target Delta-type opioid receptor (Homo sapiens, UniProt P41143). Put plainly: Inhibitory activity against Opioid receptor delta 1 in chinese Hamster Ovary (CHO) cell membranes was determined using [3H]naltrindole radioligand.
For experiment [7], the target named is T1, Mu-type opioid receptor. Description: Inhibitory activity was determined in stimulating [35S]-GTP-gamma S binding mediated by the Opioid receptor mu 1 in chinese Hamster Ovary (CHO)membranes.
Experiment [8] deals with T1, Mu-type opioid receptor. Put plainly: Maximal percent inhibitory activity was determined in stimulating [35S]-GTP-gamma S binding mediated by the Opioid receptor mu 1 in chinese Hamster Ovary (CHO) cell membranes. Put shortly:
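Antagonist mode: human μ-CHO membranes (7.5 μg protein) with 200 nM DAMGO plus varying compound concentrations, 3 μM GDP, […] [35S]GTPγS, 60 min at 30 °C, pH 7.4 buffer with Mg2+/NaCl/EGTA; filtration, counting.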

For experiment [9], the target named is T2, Kappa-type opioid receptor. Put plainly: Inhibitory activity in stimulating [35S]-GTP-gamma S binding mediated by the Opioid receptor kappa 1 in chinese Hamster Ovary (CHO) cell membranes was determined. The experiment is classed as functional.
Experiment [10] deals with Opioid receptors; delta & kappa (Homo sapiens) (UniProt P41145+P41143). Description: Selective inhibitory activity was determined against kappa & delta opioid receptor in chinese Hamster Ovary (CHO) cell membranes.
Experiment [11] concerns the target Opioid receptors; mu & kappa (Homo sapiens) (UniProt P41145+P35372). Description: Selective inhibitory activity was determined against kappa & mu opioid receptor in chinese Hamster Ovary (CHO) cell membranes.
Experiment [12] deals with T1, Mu-type opioid receptor.

T2 sequence (P41145 whole entry): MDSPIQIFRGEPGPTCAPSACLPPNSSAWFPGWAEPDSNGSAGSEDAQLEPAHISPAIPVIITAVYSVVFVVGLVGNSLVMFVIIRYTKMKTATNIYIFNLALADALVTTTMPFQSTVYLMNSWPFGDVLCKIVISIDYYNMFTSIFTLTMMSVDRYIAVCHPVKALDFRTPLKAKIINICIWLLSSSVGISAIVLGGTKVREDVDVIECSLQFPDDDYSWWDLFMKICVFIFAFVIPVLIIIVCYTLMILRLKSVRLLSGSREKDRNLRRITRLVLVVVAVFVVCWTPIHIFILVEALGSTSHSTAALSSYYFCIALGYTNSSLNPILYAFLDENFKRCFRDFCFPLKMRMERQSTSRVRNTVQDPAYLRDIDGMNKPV
T1 sequence (P35372 whole entry): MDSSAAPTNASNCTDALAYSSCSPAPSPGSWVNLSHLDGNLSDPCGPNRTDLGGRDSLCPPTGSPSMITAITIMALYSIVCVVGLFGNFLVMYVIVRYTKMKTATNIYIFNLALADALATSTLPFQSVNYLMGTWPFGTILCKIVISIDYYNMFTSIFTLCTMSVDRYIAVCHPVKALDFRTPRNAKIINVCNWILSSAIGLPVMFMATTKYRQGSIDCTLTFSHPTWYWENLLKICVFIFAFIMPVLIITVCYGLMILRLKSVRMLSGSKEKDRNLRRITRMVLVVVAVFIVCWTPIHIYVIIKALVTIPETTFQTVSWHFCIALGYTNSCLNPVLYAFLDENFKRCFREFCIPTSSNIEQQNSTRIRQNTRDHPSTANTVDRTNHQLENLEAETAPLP
Chain of Delta-type opioid receptor (P41143 whole entry): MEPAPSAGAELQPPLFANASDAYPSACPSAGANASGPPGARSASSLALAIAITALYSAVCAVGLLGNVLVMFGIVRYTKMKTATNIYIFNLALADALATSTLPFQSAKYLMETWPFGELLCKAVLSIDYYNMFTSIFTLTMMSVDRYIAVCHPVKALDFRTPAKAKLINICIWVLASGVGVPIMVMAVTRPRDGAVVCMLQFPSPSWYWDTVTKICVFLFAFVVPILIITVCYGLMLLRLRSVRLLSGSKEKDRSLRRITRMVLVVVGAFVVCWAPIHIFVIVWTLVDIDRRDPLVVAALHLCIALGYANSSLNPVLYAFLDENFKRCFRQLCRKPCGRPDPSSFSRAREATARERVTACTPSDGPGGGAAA
Chain of Opioid receptors; delta & kappa (Homo sapiens) (P41143 whole entry, looked up): as the sequence (P41143 whole entry) above
Chain of Opioid receptors; delta & kappa (Homo sapiens) (P41145 whole entry, looked up): as the sequence (P41145 whole entry) above
Chain of Opioid receptors; mu & kappa (Homo sapiens) (P35372 whole entry, looked up): as the sequence (P35372 whole entry) above
Chain of Opioid receptors; mu & kappa (Homo sapiens) (P41145 whole entry, looked up): as the sequence (P41145 whole entry) above

One may read the Emax as the maximal effect, on the per cent scale that the assay sets. What is called IC50 is the concentration that gives 50% inhibition. A low value points to greater potency in that assay. For orientation: Ki means the dissociation constant of the complex between target and ligand, obtained from inhibition or displacement. A lower Ki goes with a stronger hold on the target. In general, EC50 refers to the midpoint of the concentration-response curve. Read a low EC50 as an effect from little substance. In the case of `O=C(/C=C/C(=O)Oc1ccc2c(c1)[C@@]13CCCC[C@H]1[C@@H](C2)N(CC1CCC1)CC3)Oc1ccc2c(c1)[C@@]13CCCC[C@H]1[C@@H](C2)N(CC1CCC1)CC3`, the Emax is 50% in experiment [1] and 90% in experiment [2]. Besides, the IC50 in experiment [3] was found to be 2400 nM; in experiment [7] it was 610 nM. For the same compound, the figures for the Ki in experiment [4], in [5] and in experiment [6] were 0.078 nM, 0.2 nM and 9.4 nM, respectively. The Imax in experiment [8] stood at 100%. Also, the EC50 in experiment [9] amounted to 2.3 nM; in [12], 2.9 nM. Moreover, the Selectivity in [10] is 120; in experiment [11], 3.
